From article PMC3728731 (Chemmedchem, 2013)
Values joined by “and” are separate entries in the source; they are usually repeats but may differ in a detail not shown here. Equal entries are not always repeated.

Legend:
TbGSK3 [1] = target: T1, TbGSK3 (Trypanosoma brucei brucei, UniProt Q388M1); assay: TbGSK3 radiometric Flashplate potency assay; type: biochemical; conditions: for IC50: IC50 TbGSK3, Flashplate, 1 μM ATP (<KM); for fold less active than 8 against TbGSK3: compared with compound 8
T1 sequence (Q388M1 1-352): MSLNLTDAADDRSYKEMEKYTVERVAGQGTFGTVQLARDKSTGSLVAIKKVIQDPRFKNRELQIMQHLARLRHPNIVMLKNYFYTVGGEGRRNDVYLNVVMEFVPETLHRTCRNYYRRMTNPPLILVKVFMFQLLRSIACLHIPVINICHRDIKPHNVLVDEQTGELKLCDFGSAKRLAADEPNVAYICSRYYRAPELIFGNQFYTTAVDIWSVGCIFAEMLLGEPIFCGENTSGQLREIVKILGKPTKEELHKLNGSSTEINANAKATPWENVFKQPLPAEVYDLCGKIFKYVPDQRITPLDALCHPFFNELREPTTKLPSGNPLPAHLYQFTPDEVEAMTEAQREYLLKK
How it was run: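 Radiometric streptavidin Flashplate capture of biotinylated phosphoproduct. MBP-fused short TbGSK3 (2.5 nM), 1 μM biotinylated GSP2, 1 μM ATP plus 3.7 KBq [γ-³³P]ATP/well. 10-point titration, 30 μM–0.3 nM final, 1% DMSO. IC50 by four-parameter fit; ligand efficiency = [−RT ln(IC50)]/heavy-atom count.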

HsGSK3β = HsGSK3β (Homo sapiens, UniProt P49841); assay: HsGSK3β radiometric Flashplate assay; type: biochemical
TbGSK3 [2] = target: T1, TbGSK3; assay: Mechanism of inhibition of TbGSK3; type: biochemical; conditions: for mechanism of inhibition: versus ATP, saturating GSP2
How it was run: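 Rates (CPM) measured at 10 test-compound concentrations × four ATP concentrations, GSP2 phosphopeptide saturating. Lineweaver–Burk plots examined for competitive, mixed or uncompetitive patterns; apparent K_i calculated.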

[3] = tested on: MRC5 (human lung fibroblast) cells; assay: MRC5 proliferation assay; type: cell-based; conditions: T. brucei versus MRC5
How it was run: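 MRC5 human lung fibroblasts, 2×10³ cells/well, grown in MEM with 10% foetal bovine serum. Test compound from 50 μM to 0.5 nM. Incubated 69 h at 37 °C, 5% CO₂. Resazurin added (50 μM final), then a further 4 h under the same conditions. Read by fluorescence.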

GSK3 = GSK3 (Homo sapiens, UniProt P49841); assay: Mammalian kinase selectivity panel; type: biochemical; conditions: read-out: inhibition of GSK3
How it was run: (§1)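 Run by the University of Dundee DSTT mammalian panel, which then held 76 kinases. Test compound screened in duplicate at 10 μM. Each kinase assayed with ATP below its apparent K_M for ATP.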

CDK2-Cyclin A = CDK2-Cyclin A (Homo sapiens, UniProt P24941); assay: Mammalian kinase selectivity panel; type: biochemical; conditions: read-out: inhibition of CDK2
How it was run: as §1

76 mammalian kinases = assay: Mammalian kinase selectivity panel, whole panel; type: biochemical; conditions: 10 μM

HsGSK3β, sequence (P49841 whole entry): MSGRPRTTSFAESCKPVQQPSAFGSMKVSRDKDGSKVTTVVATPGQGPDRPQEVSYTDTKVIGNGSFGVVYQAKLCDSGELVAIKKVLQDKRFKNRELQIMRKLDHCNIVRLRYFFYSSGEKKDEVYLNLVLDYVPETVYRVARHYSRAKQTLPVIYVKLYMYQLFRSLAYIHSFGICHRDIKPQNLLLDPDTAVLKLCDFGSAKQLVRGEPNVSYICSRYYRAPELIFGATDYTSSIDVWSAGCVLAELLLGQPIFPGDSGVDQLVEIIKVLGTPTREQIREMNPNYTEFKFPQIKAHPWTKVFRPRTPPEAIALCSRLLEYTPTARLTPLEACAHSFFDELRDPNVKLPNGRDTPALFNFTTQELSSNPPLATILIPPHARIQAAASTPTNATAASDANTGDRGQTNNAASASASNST
GSK3, sequence (P49841 whole entry): as above

Row | Compound | IC50 (TbGSK3 [1]) | IC50 (HsGSK3β) | fold less active than 8 against TbGSK3 (TbGSK3 [1]) | other results
1 | Nc1nc(NC2CCCCC2)sc1C(=O)c1ccccc1 [Compound 19, (4-Amino-2-(cyclohexylamino)thiazol-5-yl)(phenyl)methanone] | 190 nM and 200 nM | 2 nM | sixfold | Ki (TbGSK3 [2]): 250 ± 30 nM; mechanism of inhibition (TbGSK3 [2]): ATP-competitive
2 | Nc1nc(NCC2CCCCC2)sc1C(=O)c1ccccc1 [Compound 20, (4-Amino-2-((cyclohexylmethyl)amino)thiazol-5-yl)(phenyl)methanone] | 700 nM | 20 nM | – | –
3 | Nc1nc(NCCc2ccccc2)sc1C(=O)c1ccccc1 [Compound 21, (4-Amino-2-(phenethylamino)thiazol-5-yl)(phenyl)methanone] | 500 nM | 3 nM | – | –
4 | CC(C)(C)C(=O)c1sc(NC2CCCCC2)nc1N [Compound 22, 1-(4-Amino-2-(cyclohexylamino)thiazol-5-yl)-2,2-dimethylpropan-1-one] | 12000 nM | – | ~300 fold | selectivity over the human MRC5 cell line [3]: > 150 fold; inhibition at 10 µM (GSK3): > 70%; inhibition at 10 µM (CDK2-Cyclin A): > 70%; kinases of the panel inhibited at the >90 % level (76 mammalian kinases): did not inhibit any kinase at the >90 % level

The next lines start with results.

Row | IC50 (TbGSK3 [1]) | IC50 (HsGSK3β) | fold less active than 8 against TbGSK3 (TbGSK3 [1]) | Compound | other results
5 | 20 nM | 5 nM | – | Nc1nc(Nc2ccccc2)sc1C(=O)c1c(F)cccc1F [Compound 14, (4-Amino-2-(phenylamino)thiazol-5-yl)(2,6-difluorophenyl)methanone] | Ki (TbGSK3 [2]): 50 ± 10 nM; mechanism of inhibition (TbGSK3 [2]): ATP-competitive
6 | 400 nM | 2000 nM | – | COc1cccc(OC)c1C(=O)c1sc(Nc2ccccc2)nc1N [Compound 15, (4-Amino-2-(phenylamino)thiazol-5-yl)(2,6-dimethoxyphenyl)methanone] | fold less active than 14 against TbGSK3 (TbGSK3 [1]; compared with compound 14): over 10 fold
7 | 100 nM | 5 nM | – | Nc1nc(Nc2ccccc2)sc1C(=O)c1cccc(Br)c1 [Compound 16, (4-Amino-2-(phenylamino)thiazol-5-yl)(3-bromophenyl)methanone] | –
8 | 200 nM | 200 nM | approximately 10 fold | Cc1cccc(C)c1Nc1nc(N)c(C(=O)c2ccccc2)s1 [Compound 17, (4-Amino-2-((2,6-dimethylphenyl)amino)thiazol-5-yl)(phenyl)methanone] | –
9 | 60 nM | 2 nM | – | Cc1ccc(Nc2nc(N)c(C(=O)c3ccccc3)s2)cc1C [Compound 18, (4-Amino-2-((3,4-dimethylphenyl)amino)thiazol-5-yl)(phenyl)methanone] | –
